Results from ChEMBL document CHEMBL3739256, “Design, Synthesis, and Biological Evaluation of 1,2-Dihydroisoquinolines as HIV-1 Integrase Inhibitors” (ACS Med Chem Lett, 2015).

Experiments:
[1] = biological target: Human immunodeficiency virus type 1 integrase (Human immunodeficiency virus 1, UniProt Q7ZJM1); assay: Inhibition of HIV-1 integrase strand transfer activity preincubated for 30 mins followed by addition of FITC-labelled dsDNA for 1 hr by microplate reader analysis
[2] = biological target: Human immunodeficiency virus type 1 integrase (Human immunodeficiency virus 1, UniProt Q7ZJM1, G140S); assay: Inhibition of HIV-1 integrase G140S mutant strand transfer activity preincubated for 30 mins followed by addition of FITC-labelled dsDNA for 1 hr by microplate reader analysis
Sequence of Human immunodeficiency virus type 1 integrase (Human immunodeficiency virus 1, UniProt Q7ZJM1, G140S) (Q7ZJM1 entry or part of it G140S): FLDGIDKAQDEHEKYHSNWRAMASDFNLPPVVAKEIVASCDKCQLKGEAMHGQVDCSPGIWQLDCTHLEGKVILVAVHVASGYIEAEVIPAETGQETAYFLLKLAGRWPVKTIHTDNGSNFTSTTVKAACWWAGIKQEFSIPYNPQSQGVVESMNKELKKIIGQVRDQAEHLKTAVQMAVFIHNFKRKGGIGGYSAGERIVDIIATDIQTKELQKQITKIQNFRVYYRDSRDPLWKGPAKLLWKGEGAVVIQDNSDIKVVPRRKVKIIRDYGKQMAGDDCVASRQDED

[3] = system: Human immunodeficiency virus 1; assay: Antiviral activity against HIV-1 infected in human TZM-bl cells assessed as inhibition of viral replication for 48 hrs by bright-Glo luciferase assay; format: functional, organism-based; settings: Human immunodeficiency virus 1, TZM-bl
Procedure, shortened: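 Antiviral screen in TZM-bl cells, a HeLa clone engineered to express CD4 and CCR5 receptors. Activity is reported as EC50 in μM.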

[4] = Cytotoxicity against human TZM-bl cells after 48 hrs by Cell-titerGlo assay; format: cell-based
[5] = Therapeutic index, ratio of CC50 for human TZM-bl cells to EC50 for HIV-1 infected in TZM-bl cells; format: cell-based; settings: read-out: Ratio CC50/EC50
Procedure, shortened: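 Index calculated as CC50/EC50, both measured in TZM-bl cells; CC50 is cell-based cytotoxicity at 48 h.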

[6] = Cytotoxicity against human Jurkat cells after 48 to 72 hrs by MTT assay; format: cell-based
[7] = system: Human immunodeficiency virus 1; assay: Antiviral activity against HIV-1 NL4-3 infected in human jurkat cells assessed as decrease in p24 level at 10 uM after 48 hrs by western blot analysis; format: functional; settings: Human immunodeficiency virus 1, NL4-3, Jurkat
Procedure, shortened: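 Jurkat cells were treated with compound at 10 μM or left untreated, then infected at MOI 1 with VSV-G-pseudotyped pNL4-3 (WT HIV-1). Supernatants were pelleted, solubilized in lysis buffer and probed on Western blot with a p24 antibody. Band intensity was quantified by densitometry as percent p24 relative to the untreated infected control, with significance at p < 0.05.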

Sequence of Human immunodeficiency virus type 1 integrase (Human immunodeficiency virus 1, UniProt Q7ZJM1) (Q7ZJM1 whole entry): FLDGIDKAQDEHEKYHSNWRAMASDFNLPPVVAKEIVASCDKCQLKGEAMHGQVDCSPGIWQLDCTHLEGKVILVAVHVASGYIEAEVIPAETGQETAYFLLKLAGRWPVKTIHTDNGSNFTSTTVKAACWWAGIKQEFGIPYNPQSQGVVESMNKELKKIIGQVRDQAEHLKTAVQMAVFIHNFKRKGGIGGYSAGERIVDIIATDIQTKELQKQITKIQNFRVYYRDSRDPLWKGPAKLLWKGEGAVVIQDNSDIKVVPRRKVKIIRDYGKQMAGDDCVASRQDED

`COc1ccc(C2=Cc3ccc(F)cc3C(CC(=O)C(C)O)N2c2ccc([N+](=O)[O-])cc2)cc1` (stereo not drawn) gave an IC50 [1] of 5.2 µM, an IC50 [2] of 5.5 µM and an EC50 [3] of 12.7 µM. The CC50 at 48 h [4] was 10.1 µM, the selectivity ratio [5] was 0.7 and the CC50 [6] was 6.1 µM.

Work on `COc1ccc(C2=Cc3ccc([N+](=O)[O-])cc3C(CC(C)=O)N2c2ccc(C)cc2)cc1` (stereo not drawn) yielded an IC50 [1] of 0.6 µM, an IC50 [2] of 0.65 µM and an EC50 [3] of 26.3 µM. It also gave a CC50 at 48 h [4] of 10.6 µM, a selectivity ratio [5] of 0.4 and a CC50 [6] of 33.1 µM.

Compound `COc1ccc(C2=Cc3ccc(F)cc3C(CC(=O)C(C)O)N2c2ccc(O)cc2)cc1` (stereo not drawn) has an IC50 [1] of 25.2 µM, an IC50 [2] of 25 µM and an EC50 [3] of 19.7 µM. It also gave a CC50 at 48 h [4] of 50.9 µM and a selectivity ratio [5] of 2.5.

With `Cc1nnc(C(=O)NC(C)(C)c2nc(C(=O)NCc3ccc(F)cc3)c(O)c(=O)n2C)o1` the EC50 [3] was 0.15 µM, the CC50 at 48 h [4] was > 200 µM and the inhibition at 10 µM [7] was 92%. For the same compound, the CC50 [6] was > 120 µM.

For `COc1ccc(C2=Cc3ccc([N+](=O)[O-])cc3C(CC(C)=O)N2c2ccc(F)cc2)cc1` (stereo not drawn), the IC50 [1] was 0.46 µM, the IC50 [2] was 0.64 µM and the EC50 [3] was 36.3 µM. The CC50 at 48 h [4] was 7.7 µM, the selectivity ratio [5] was 0.2 and the CC50 [6] was 16.4 µM.

Work on `COc1ccc(C2=Cc3ccc(OC)cc3C(C[N+](=O)[O-])N2c2ccccc2)cc1` (stereo not drawn) yielded an EC50 [3] of 10.5 µM, a CC50 at 48 h [4] of 29.4 µM and a selectivity ratio [5] of 2.8. For the same compound, the CC50 [6] was 22.1 µM.

For `COc1ccc(C2=Cc3ccc(F)cc3C(CC(C)=O)N2c2ccc(C#N)cc2)cc1` (stereo not drawn), the IC50 [2] was 20 µM.

Work on `COc1ccc(C2=Cc3ccc(F)cc3C(CC(=O)CO)N2c2ccc(O)cc2)cc1` (stereo not drawn) yielded an IC50 [1] of 22.1 µM, an IC50 [2] of 20.1 µM and an EC50 [3] of 24.4 µM. For the same compound, the CC50 at 48 h [4] was 47.7 µM and the selectivity ratio [5] was 1.9.

For `COc1ccc(C2=Cc3ccc(F)cc3C(CC(=O)C(C)O)N2c2ccc(F)cc2)cc1` (stereo not drawn), the IC50 [1] was 7.9 µM, the IC50 [2] was 8 µM and the EC50 [3] was 11.7 µM. The CC50 at 48 h [4] was 14 µM, the selectivity ratio [5] was 1.1 and the CC50 [6] was 1.81 µM.

In the case of `O=[N+]([O-])CC1c2ccccc2C=C(c2ccccc2)N1c1ccccc1` (stereo not drawn), the EC50 [3] is reported as 15.6 µM, the CC50 at 48 h [4] is reported as 10.3 µM and the selectivity ratio [5] is reported as 0.6. For the same compound, the CC50 [6] was 42.3 µM.

Compound `COc1ccc(C2=Cc3ccc(F)cc3C(CC(C)=O)N2c2ccc([N+](=O)[O-])cc2)cc1` (stereo not drawn) has a CC50 at 48 h [4] of 11.2 µM.

Work on `COc1ccc(C2=Cc3ccc([N+](=O)[O-])cc3C(CC(C)=O)N2c2ccc(C#N)cc2)cc1` (stereo not drawn) yielded an IC50 [1] of 2.9 µM, an IC50 [2] of 2.8 µM and an EC50 [3] of 22.5 µM. It also gave a CC50 at 48 h [4] of 15.4 µM and a selectivity ratio [5] of 0.6.

`COc1ccc(C2=Cc3ccc(F)cc3C(CC(=O)CO)N2c2ccc(Cl)cc2)cc1` (stereo not drawn) showed an IC50 [1] of 17.9 µM, an IC50 [2] of 14.9 µM and an EC50 [3] of 26.4 µM. The CC50 at 48 h [4] was 8.5 µM and the selectivity ratio [5] was 0.3.

For `COc1ccc(C2=Cc3ccc(F)cc3C(CC(=O)CO)N2c2ccc(C)cc2)cc1` (stereo not drawn), the IC50 [1] was 15.1 µM, the IC50 [2] was 14.1 µM and the EC50 [3] was 28.4 µM. The CC50 at 48 h [4] was 23.7 µM and the selectivity ratio [5] was 0.8.

`COc1ccc(C2=Cc3ccc([N+](=O)[O-])cc3C(CC(C)=O)N2c2ccc(O)cc2)cc1` (stereo not drawn) gave an IC50 [1] of 6.6 µM, an IC50 [2] of 7.6 µM and an EC50 [3] of 31.4 µM. The CC50 at 48 h [4] was 23.5 µM and the selectivity ratio [5] was 0.7.

For `Cc1ccc(C2=Cc3ccccc3C(C[N+](=O)[O-])N2c2ccc(F)cc2)cc1` (stereo not drawn), the EC50 [3] was 16.5 µM, the CC50 at 48 h [4] was 21.5 µM and the selectivity ratio [5] was 1.3. For the same compound, the CC50 [6] was 51.2 µM.

`COc1ccc(C2=Cc3ccc(F)cc3C(CC(=O)C(C)O)N2c2ccc(C#N)cc2)cc1` (stereo not drawn) showed an IC50 [1] of 22.2 µM, an IC50 [2] of 22 µM and an EC50 [3] of 18.7 µM. For the same compound, the CC50 at 48 h [4] was 24.1 µM and the selectivity ratio [5] was 1.2.

In the case of `COc1ccc(C2=Cc3ccc(F)cc3C(CC(C)=O)N2c2ccc(O)cc2)cc1` (stereo not drawn), the IC50 [1] is reported as 12 µM, the IC50 [2] is reported as 14 µM and the EC50 [3] is reported as 21.4 µM. It also gave a CC50 at 48 h [4] of 60.5 µM and a selectivity ratio [5] of 2.8.

`COc1ccc(C2=Cc3ccc(F)cc3C(CC(=O)CO)N2c2ccc(C#N)cc2)cc1` (stereo not drawn) showed an IC50 [1] of 7.6 µM, an IC50 [2] of 7 µM and an EC50 [3] of 29.1 µM. It also gave a CC50 at 48 h [4] of 39.7 µM and a selectivity ratio [5] of 1.3.

For `COc1ccc(C2=Cc3ccc(F)cc3C(CC(=O)C(C)O)N2c2ccc(C)cc2)cc1` (stereo not drawn), the IC50 [1] was 10.6 µM, the IC50 [2] was 12.7 µM and the CC50 at 48 h [4] was 12.7 µM.

`COc1ccc(C2=Cc3ccc(F)cc3C(CC(=O)CO)N2c2ccc([N+](=O)[O-])cc2)cc1` (stereo not drawn) showed an IC50 [1] of 0.82 µM, an IC50 [2] of 46.4 µM and an EC50 [3] of 10.4 µM. It also gave a CC50 at 48 h [4] of 46.4 µM, a selectivity ratio [5] of 4.4 and an inhibition at 10 µM [7] of 70.9%. For the same compound, the CC50 [6] was 57.1 µM.

With `COc1ccc(C2=Cc3ccc(F)cc3C(C[N+](=O)[O-])N2c2ccc(Cl)cc2)cc1` (stereo not drawn) the IC50 [1] was 0.7 µM, the IC50 [2] was 0.8 µM and the EC50 [3] was 0.03 µM. For the same compound, the CC50 at 48 h [4] was 32.2 µM, the selectivity ratio [5] was 1070 and the inhibition at 10 µM [7] was 91%. For the same compound, the CC50 [6] was 20.3 µM.

`COc1ccc(C2=Cc3ccc(F)cc3C(CC(=O)C(C)O)N2c2ccc(Cl)cc2)cc1` (stereo not drawn) gave an IC50 [1] of 11.8 µM, an IC50 [2] of 10.8 µM and a CC50 at 48 h [4] of 9.9 µM.

With `O=[N+]([O-])CC1c2cc([N+](=O)[O-])ccc2C=C(c2ccccc2)N1c1ccc(Cl)cc1` (stereo not drawn) the IC50 [1] was 3.1 µM, the IC50 [2] was 3 µM and the EC50 [3] was 1.15 µM. For the same compound, the CC50 at 48 h [4] was 26 µM, the selectivity ratio [5] was 22.6 and the CC50 [6] was 24.9 µM.
